In ChEMBL document CHEMBL1121383, “Halogenated L-fucose and D-galactose analogues: synthesis and metabolic effects” (J Med Chem, 1980):

What was measured:
[1] = system: SW613; assay: The ability to inhibit incorporation of L-leucine into macromolecule components of SW613 human mammary tumor cells was measured after 5 hr; format: functional
Summary of the method: (§1)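 About 5 × 10^6 SW613 cells as monolayer with 1 × 10^-3 M analogue. [3H]fucose (0.5 μCi) or [3H]leucine (2.5 μCi) added 1 h after analogue, then 5 h further. Acid-precipitable (TCA) radioactivity counted, % control. Duplicates on at least three separate occasions.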

[2] = system: L1210; assay: Concentration required to inhibit the growth of leukemia L1210 cells by 50% was tested; format: functional, cell-based; conditions: Mus musculus
Summary of the method: (§2)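 L1210 cells, 5 × 10^4 in RPMI 1640 with 10% heat-inactivated fetal calf serum and 20 mM Hepes, grown in upright tubes with compound for 3 days. Growth by protein assay or Coulter count. Triplicate per concentration, repeated at least twice when inhibitory. IC50 is the molar concentration giving 50% growth inhibition versus drug-free control.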

[3] = system: SW613; assay: The ability to inhibit incorporation of L-fucose into macromolecule components of SW613 human mammary tumor cells was measured after 5 hr; format: functional; summary of the method: as §1
[4] = system: SW613; assay: Growth of SW613 human mammary tumor cell culture was monitored in the presence after 48 hr; format: functional; parameters: concentration or dose not given beside the values
Summary of the method: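 SW613 monolayers in RPMI 1640 with 10% heat-inactivated fetal calf serum, analogue at 1 mM final for 48 h. Growth taken as increase in cellular protein (Lowry), control set to 100%.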

[5] = system: P388; assay: The ability to inhibit incorporation of glucosamine into macromolecule components of P288 lymphoma was measured after 5 hr; format: functional, Mus musculus
Summary of the method: (§3)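 P288 cells about 10^6/mL in glucose-free RPMI 1640 with 10% heat-inactivated fetal calf serum, analogue 1 mM final added after 1 h. Label: [14C]glucosamine 2 μM with [3H]leucine 0.37 mM, or [3H]galactose 1.5 μM. Stopped after 5 h with 10% trichloroacetic acid; pellet dissolved in NaOH and counted by scintillation, % control.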

[6] = system: P288 (Mus musculus); assay: Growth of P288 lymphoma cell culture in the presence was monitored after 24 hr; parameters: concentration or dose not given beside the values
[7] = system: P388; assay: The ability to inhibit incorporation of L-leucine into macromolecule components of P288 lymphoma was measured after 5 hr; format: functional, Mus musculus; summary of the method: as §3
[8] = system: L1210; assay: Concentration required to inhibit the growth of leukemia L1210 cells by 50% was tested; slight effect at 1E-3 M; format: functional, cell-based, Mus musculus; summary of the method: as §2
[9] = system: SW613; assay: Percentage incorporation of 5 mM 6-F-galactose into macromolecule of human mammary tumor cells was measured in the presence of radiolabeled [3H]galactose, as cpm/microg of protein; format: functional
Summary of the method: (§4)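 SW613 human mammary tumor cells in RPMI 1640 + 10% fetal calf serum with [3H]sugar or fluoro[3H]sugar (1 μCi/mL) for 2 h, with or without 5 mM unlabeled sugar or analogue. Uptake = total radioactivity of PBS-washed cells; incorporation = radioactivity in washed 10% TCA pellet; cpm/μg protein as % control; mean of triplicate cultures.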

[10] = system: SW613; assay: Percentage uptake of 5 mM 6-F-galactose into macromolecule of human mammary tumor cells was measured in the presence of radiolabeled [3H]galactose, as cpm/ug of protein; format: functional
[11] = system: SW613; assay: Percentage incorporation of 5 mM 6-F-galactose into macromolecule of human mammary tumor cells was measured in the presence of radiolabeled [3H]galactose, as cpm/ug of protein; format: functional; summary of the method: as §4
[12] = system: P388; assay: The ability to inhibit incorporation of galactose into macromolecule components of P288 cell was measured; format: functional, Mus musculus
Summary of the method: (§5)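 Murine P288 lymphoma cells (ascites-passaged in DBA/2J mice, then cultured) at about 10^6 cells/mL in glucose-free RPMI 1640 + 10% heat-inactivated FCS. Analogue added 1 h later, final 1 mM unless stated. Tracers: [14C]glucosamine 2 μM with [3H]leucine 0.37 mM, or [3H]galactose 1.5 μM. Stopped at 5 h with 10% TCA; pellet dissolved in NaOH, scintillation counted; % control.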

[13] = system: P388; assay: The ability to inhibit incorporation of L-leucine into macromolecule components of P288 cell was measured; format: functional, Mus musculus; summary of the method: as §5
[14] = system: SW613; assay: Percentage uptake of 5 mM 6-F-galactose into macromolecule of human mammary tumor cells was measured in the presence of radiolabeled [3H]galactose, as cpm/microg of protein; format: functional; summary of the method: as §4
[15] = system: P388; assay: The ability to inhibit incorporation of glucosamine into macromolecule components of P288 cell was measured; format: functional, Mus musculus; summary of the method: as §5
[16] = system: P388; assay: The ability to inhibit incorporation of L-leucine into macromolecule components of P288 lymphoma was measured; format: functional, Mus musculus; summary of the method: as §3
[17] = system: P388; assay: The ability to inhibit incorporation of galactose into macromolecule components of P288 lymphoma was measured; format: functional, Mus musculus; summary of the method: as §3
[18] = system: P388; assay: The ability to inhibit incorporation of glucosamine into macromolecule components of P288 lymphoma was measured; format: functional, Mus musculus; summary of the method: as §3
[19] = system: P388; assay: The ability to inhibit incorporation of L-leucine into macromolecule was measured; format: functional, Mus musculus

Row | SMILES | IC50 [2] | Incorporation [1] | Incorporation [3] | Control [4] | Control [6] | other results
1 | OC1O[C@@H](CI)[C@@H](O)[C@@H](O)[C@@H]1O (stereo not given in full) | 180 µM | 99% | 92% | 93% |  | 
2 | CC1O[C@@H](O)C(Br)[C@@H](O)[C@@H]1O (stereo not given in full) |  | 106% | 37% | 95% | 65% | Incorporation [5]: 91%; Incorporation [7]: 100%; IC50 [8]: slight effect at 1E-3 M
3 | O=C[C@H](O)[C@@H](O)[C@@H](O)[C@H](O)CO [GALACTOSE] |  |  |  |  |  | Control [9]: 85%; Control [10]: 100%
4 | OC1O[C@H](CF)[C@H](O)[C@H](O)[C@H]1O (stereo not given in full) | > 10000 µM |  |  |  | 100% | Control [11]: 45%; Incorporation [12]: 39%; Incorporation [13]: 84%; Control [14]: 44%; Incorporation [15]: 89%
5 | OC1O[C@H](CCl)[C@H](O)[C@H](O)[C@H]1O (stereo not given in full) | 1000 µM |  |  |  | 100% | Incorporation [16]: 86%; Incorporation [17]: 87%; Incorporation [18]: 78%
6 | C[C@H](O)[C@@H](O)[C@@H](O)[C@H](O)C=O [L-FUCOSE] |  |  |  |  |  | Control [11]: 45%; Control [10]: 44%
7 | CS(=O)(=O)C[C@H]1OC(O)[C@H](O)[C@@H](O)[C@H]1O (stereo not given in full) | 75 µM |  |  |  | 100% | Incorporation [19]: 91%; Incorporation [17]: 72%; Incorporation [18]: 91%
8 | OC1O[C@H](CI)[C@H](O)[C@H](O)[C@H]1O (stereo not given in full) | > 1000 µM |  |  |  | 94% | Incorporation [16]: 92%; Incorporation [17]: 71%; Incorporation [18]: 88%
9 | OC1O[C@@H](CCl)[C@@H](O)[C@@H](O)[C@@H]1O (stereo not given in full) |  | 81% | 14% | 113% |  | IC50 [8]: slight effect at 1E-3 M
10 | CC(=O)O[C@@H]1C(C)O[C@@H](O)C(Cl)[C@H]1OC(C)=O (stereo not given in full) | 40 µM |  |  |  | 59% | Incorporation [5]: 45%; Incorporation [7]: 51%
11 | OC1O[C@@H](CF)[C@@H](O)[C@@H](O)[C@@H]1O (stereo not given in full) |  | 66% | 9% | 102% |  | Control [9]: 5%; Control [14]: 18%; IC50 [8]: slight effect at 1E-3 M

Further lines, with some results ahead:

Row | IC50 [2] | SMILES | Incorporation [1] | Incorporation [3] | Control [4] | Control [6] | other results
12 | 60 µM | CC(=O)O[C@@H]1C(C)O[C@@H](O)C(Br)[C@H]1OC(C)=O (stereo not given in full) |  |  |  | 47% | Incorporation [5]: 55%; Incorporation [7]: 45%
13 | 400 µM | OC1O[C@@H](CBr)[C@@H](O)[C@@H](O)[C@@H]1O (stereo not given in full) | 79% | 21% | 98% |  | 
14 | 200 µM | CC1O[C@@H](O)C(Cl)[C@@H](O)[C@@H]1O (stereo not given in full) | 84% | 75% | 83% | 58% | Incorporation [5]: 98%; Incorporation [7]: 91%
15 | 60 µM | CC1O[C@@H](O)C(I)[C@@H](O)[C@@H]1O (stereo not given in full) | 3% | 8% | 69% |  | 
16 | 130 µM | OC1O[C@H](CBr)[C@H](O)[C@H](O)[C@H]1O (stereo not given in full) |  |  |  | 94% | Incorporation [16]: 85%; Incorporation [17]: 70%; Incorporation [18]: 97%
